From ChEMBL document CHEMBL2021768, “Syntheses of [12]aneN₃-oligopeptide conjugates as effective DNA condensation agents” (Bioorg Med Chem, 2012) come the findings set out here.

Active and inactive are the calls of the source. The calls are words filed in the database; no cut-off is given here. Residues, ends and D or L forms follow the SMILES beside them.

Data set [1] concerns Nucleic Acid. Kind of data set: Induction of Escherichia coli pUC18 DNA condensation assessed as retardation of DNA migration at 500 uM after 1 hr by agarose gel electrophoresis. Type of data set: nucleic-acid assay. A digest of the protocol: (§1)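 Supercoiled pUC18 plasmid treated with conjugate in Tris–HCl (50 mM, pH 7.4), then incubated 1 h at 37 °C. Agarose gel electrophoresis compared with a DNA-alone lane. Retardation was judged by loss of supercoiled DNA migration.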

Data set [2] relates to Nucleic Acid. The data set can be described thus: Induction of Escherichia coli pUC18 condensation assessed as retardation of DNA migration at 250 uM after 1 hr by agarose gel electrophoresis. It is filed as nucleic-acid assay. An outline of the steps: as §1
Data set [3] concerns Nucleic Acid. Kind of data set: Induction of Escherichia coli pUC18 condensation assessed as hydrodynamic diameters of DNA nanoparticles at 50 to 250 uM after 5 mins by dynamic laser light scattering analysis. Type of data set: nucleic-acid assay. A digest of the protocol: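 pUC18 DNA at 9 μg/mL in Tris buffer (50 mM, pH 7.4) with conjugate, left 5 min at room temperature. Dynamic light scattering at 90° and 25 °C. Ten runs per solution, averaged and reported as mean ± S.D.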

Data set [4] concerns Nucleic Acid. The data set can be described thus: Induction of Escherichia coli pUC18 condensation assessed as diameters of DNA nanoparticles at 250 uM after 1 hr by atomic force microscopy. It is filed as nucleic-acid assay. An outline of the steps: (§2)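 pUC18 diluted to 9 μg/mL in Tris (5 mM, pH 7.4) with 1 mM MgCl2 plus conjugate, equilibrated 1 h at 37 °C. Sample spotted for 5 min on mica pretreated with 10 mM NiCl2, then rinsed and dried under argon. Imaged in air at room temperature by tapping-mode AFM with Si tips at 1–3 Hz.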

In data set [5] the test system is Nucleic Acid. Kind of data set: Binding affinity to calf thymus DNA assessed as fluorescence quenching after 1 min by ethidium bromide displacement assay. Type of data set: nucleic-acid assay. The note with it: Bos taurus. A digest of the protocol: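 Calf thymus DNA (100 μM) pretreated with ethidium bromide (10 μM), then conjugate added. Tris buffer (50 mM, pH 7.4), room temperature. Incubated 1 min before reading fluorescence, excitation 537 nm. Apparent binding constant (K_app) derived from the quenching curve.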

In data set [6] the test system is Nucleic Acid. Kind of data set: Induction of Escherichia coli pUC18 condensation assessed as retardation of DNA migration at 150 uM after 1 hr by agarose gel electrophoresis in presence of 50 to 400 mM NaCl. It is filed as nucleic-acid assay.
In data set [7] the test system is Nucleic Acid. Kind of data set: Reversible Escherichia coli pUC18 condensation assessed as DNA migration at 250 uM after 1 hr by agarose gel electrophoresis in presence of 200 mM NaCl. It is filed as nucleic-acid assay.
The nature of data set [8]: Cytotoxicity against human T98G cells assessed as cell viability at 250 uM after 24 hrs by MTT assay. It is filed as cell-based. The following applies: read-out: Activity. A digest of the protocol: (§3)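 MTT assay. HepG2 grown in DMEM with 15% FBS, T98G in MEM with 10% FBS, 37 °C, 5% CO2. Cells seeded at 5 × 10⁵ per well and cultured 24 h, then exposed to compound for 24 h. MTT (5 mg/mL stock) added for 4 h, formazan dissolved in DMSO, absorbance read at 490 nm. Viability taken relative to controls from four parallel tests.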

Data set [9] is described as follows: Cytotoxicity against human HepG2 cells assessed as cell viability at 250 uM after 24 hrs by MTT assay. It is filed as cell-based. The note with it: read-out: Activity. An outline of the steps: as §3
A general note: Tetrazolium dyes change colour on reduction, which living cells bring about.

The subject of data set [10] is Nucleic Acid. Kind of data set: Induction of Escherichia coli pUC18 condensation assessed as retardation of DNA migration at 200 uM after 1 hr by agarose gel electrophoresis. It is filed as nucleic-acid assay. An outline of the steps: as §1
The test system of data set [11] is Nucleic Acid. The data set can be described thus: Induction of Escherichia coli pUC18 condensation assessed as diameters of DNA nanoparticles at 150 uM after 1 hr by atomic force microscopy. It is filed as nucleic-acid assay. An outline of the steps: as §2
Data set [12] deals with Nucleic Acid. The data set can be described thus: Reversible Escherichia coli pUC18 condensation assessed as DNA migration at 150 uM after 1 hr by agarose gel electrophoresis in presence of 200 mM NaCl. Type of data set: nucleic-acid assay.
Data set [13] deals with Nucleic Acid. Kind of data set: Induction of Escherichia coli pUC18 condensation assessed as retardation of DNA migration at 220 uM after 1 hr by agarose gel electrophoresis in presence of 50 to 400 mM NaCl. Type of data set: nucleic-acid assay.

Consider `COC(=O)[C@H](C)NC(=O)[C@H](CC(C)C)NC(=O)[C@H](C)NC(=O)[C@H](CC(C)C)NC(=O)[C@H](C)NC(=O)[C@H](CC(C)C)NC(=O)CN1CCCNCCCNCCC1` (HELM PEPTIDE1{[O=C(CN1CCCNCCCNCCC1)[*:2]].L.A.L.A.L.A.[CO[*:1]]}$$$$V2.0), for which the result in the data set on Nucleic Acid [1] was inactive.

Take `COC(=O)[C@H](Cc1ccccc1)NC(=O)[C@H](CC(C)C)NC(=O)[C@H](C)NC(=O)[C@H](CC(C)C)NC(=O)[C@H](C)NC(=O)[C@H](CC(C)C)NC(=O)CN1CCCNCCCNCCC1` (HELM PEPTIDE1{[O=C(CN1CCCNCCCNCCC1)[*:2]].L.A.L.A.L.F.[CO[*:1]]}$$$$V2.0): the outcome in the data set with Nucleic Acid [2] and with Nucleic Acid [7] was Active. The Activity in the data set with Nucleic Acid [3] turned out to be 208 nm; with Nucleic Acid [4], 20 nm. Besides, the Kapp in the data set on Nucleic Acid [5] was found to be 1.4 ×10⁵ /M. Besides, in the data set with Nucleic Acid [6], the result was inactive. The viability at 24 h, 250 µM is 78% in [8] and 83% in [9].

As to `COC(=O)CNC(=O)[C@H](CC(C)C)NC(=O)[C@H](C)NC(=O)[C@H](CC(C)C)NC(=O)[C@H](C)NC(=O)[C@H](CC(C)C)NC(=O)CN1CCCNCCCNCCC1` (HELM PEPTIDE1{[O=C(CN1CCCNCCCNCCC1)[*:2]].L.A.L.A.L.G.[CO[*:1]]}$$$$V2.0), the result in the data set on Nucleic Acid [1] was inactive.

Regarding `COC(=O)[C@H](CC(C)C)NC(=O)[C@H](CC(C)C)NC(=O)[C@H](C)NC(=O)[C@H](CC(C)C)NC(=O)[C@H](C)NC(=O)[C@H](CC(C)C)NC(=O)CN1CCCNCCCNCCC1` (HELM PEPTIDE1{[O=C(CN1CCCNCCCNCCC1)[*:2]].L.A.L.A.L.L.[CO[*:1]]}$$$$V2.0), the outcome in the data set on Nucleic Acid [10] and in the data set on Nucleic Acid [12] was Active. In addition, the Activity in the data set on Nucleic Acid [3] came to 174 nm; in the data set with Nucleic Acid [11] it was 30 nm. Besides, the Kapp with Nucleic Acid [5] is 1.9 ×10⁵ /M. Besides, the result with Nucleic Acid [6] was inactive. Moreover, the figures for the viability at 24 h, 250 µM in data set [8] and in data set [9] were 96% and 97%, respectively.

As for `COC(=O)[C@H](CO)NC(=O)[C@H](CC(C)C)NC(=O)[C@H](C)NC(=O)[C@H](CC(C)C)NC(=O)[C@H](C)NC(=O)[C@H](CC(C)C)NC(=O)CN1CCCNCCCNCCC1` (HELM PEPTIDE1{[O=C(CN1CCCNCCCNCCC1)[*:2]].L.A.L.A.L.S.[CO[*:1]]}$$$$V2.0), the result in the data set on Nucleic Acid [1] was inactive.

Consider `COC(=O)[C@@H](NC(=O)[C@H](CC(C)C)NC(=O)[C@H](C)NC(=O)[C@H](CC(C)C)NC(=O)[C@H](C)NC(=O)[C@H](CC(C)C)NC(=O)CN1CCCNCCCNCCC1)C(C)C` (HELM PEPTIDE1{[O=C(CN1CCCNCCCNCCC1)[*:2]].L.A.L.A.L.V.[CO[*:1]]}$$$$V2.0), for which the result in the data set with Nucleic Acid [1] was inactive.

On to `COC(=O)[C@H](Cc1c[nH]c2ccccc12)NC(=O)[C@H](CC(C)C)NC(=O)[C@H](C)NC(=O)[C@H](CC(C)C)NC(=O)[C@H](C)NC(=O)[C@H](CC(C)C)NC(=O)CN1CCCNCCCNCCC1` (HELM PEPTIDE1{[O=C(CN1CCCNCCCNCCC1)[*:2]].L.A.L.A.L.W.[CO[*:1]]}$$$$V2.0), for which the outcome in the data set with Nucleic Acid [2] and in the data set on Nucleic Acid [7] was Active. For the same molecule, the Activity in the data set on Nucleic Acid [3] came out at 196 nm; in the data set on Nucleic Acid [4] it was 36 nm. For the same molecule, the Kapp in the data set on Nucleic Acid [5] worked out at 1.2 ×10⁵ /M. Besides, the result in the data set with Nucleic Acid [13] was inactive. For the same molecule, the viability at 24 h, 250 µM in data set [8] was determined as 80%; in data set [9] it was 85%.

Regarding `COC(=O)[C@H](Cc1ccc(O)cc1)NC(=O)[C@H](CC(C)C)NC(=O)[C@H](C)NC(=O)[C@H](CC(C)C)NC(=O)[C@H](C)NC(=O)[C@H](CC(C)C)NC(=O)CN1CCCNCCCNCCC1` (HELM PEPTIDE1{[O=C(CN1CCCNCCCNCCC1)[*:2]].L.A.L.A.L.Y.[CO[*:1]]}$$$$V2.0), in the data set on Nucleic Acid [1], the outcome was inactive.
